Assay results as given in ChEMBL document CHEMBL1124956, “Renin inhibitors based on dipeptide analogues. Incorporation of the hydroxyethylene isostere at the P2/P3 sites” (J Med Chem, 1990).
pIC50: −log10 of the molar value.

Target: T1, Renin (Homo sapiens, UniProt P00797)
T1 sequence (P00797 whole entry): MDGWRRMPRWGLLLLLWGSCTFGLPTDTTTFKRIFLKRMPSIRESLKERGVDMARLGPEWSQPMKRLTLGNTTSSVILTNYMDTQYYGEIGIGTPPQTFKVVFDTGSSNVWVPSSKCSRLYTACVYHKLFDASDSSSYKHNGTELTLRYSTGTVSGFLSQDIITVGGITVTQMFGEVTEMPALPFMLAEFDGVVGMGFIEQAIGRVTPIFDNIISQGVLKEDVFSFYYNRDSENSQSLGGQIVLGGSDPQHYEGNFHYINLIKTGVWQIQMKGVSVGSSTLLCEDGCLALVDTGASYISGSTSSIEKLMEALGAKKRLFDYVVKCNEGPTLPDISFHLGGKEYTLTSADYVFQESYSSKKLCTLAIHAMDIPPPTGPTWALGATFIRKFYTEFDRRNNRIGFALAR
Test: In vitro inhibitory activity against human renal renin using radioimmunoassay for angiotensin I production
In short: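 Purified human renin enzyme, assayed in maleate buffer at pH 6.0. The remaining conditions follow a previously published protocol.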

Row | SMILES | pIC50
1 | C=C(C[C@H](O)[C@H](CC1CCCCC1)NC(=O)C(C)CC(O)[C@H](Cc1ccccc1)NC(=O)OC(C)(C)C)C(=O)NCC(C)C (single isomer, unassigned) | 7.70
2 | C=CCCCC(NC(=O)[C@H](Cc1ccccc1)NC(=O)OC(C)(C)C)C(=O)N[C@@H](CC1CCCCC1)[C@@H](O)CC(=C)C(=O)NCC(C)C (mixture of isomers) | 7.74
3 | C=CCCC[C@H](C[C@@H](O)[C@H](Cc1ccccc1)NC(=O)OC(C)(C)C)C(=O)N[C@@H](CC1CCCCC1)[C@@H](O)CC(=C)C(=O)NCC(C)C | 9.00
4 | C=CCCCC(C[C@@H](O)[C@H](Cc1ccccc1)NC(=O)OC(C)(C)C)C(=O)N[C@@H](CC1CCCCC1)[C@@H](O)[C@@H](CO)CC(C)C (stereo not given in full) | 7.92
5 | C=CCCC[C@@H](C[C@@H](O)[C@H](Cc1ccccc1)NC(=O)OC(C)(C)C)C(=O)N[C@@H](CC1CCCCC1)[C@@H](O)CC(=C)C(=O)NCC(C)C | 8.10
6 | C=C(C[C@H](O)[C@H](CC1CCCCC1)NC(=O)C(CCCCC)CC(O)[C@H](Cc1ccccc1)NC(=O)OC(C)(C)C)C(=O)NCC(C)C (stereo not given in full) | 7.72
7 | C=C(C[C@H](O)[C@H](CC1CCCCC1)NC(=O)C(CCCC)CC(O)[C@H](Cc1ccccc1)NC(=O)OC(C)(C)C)C(=O)NCC(C)C (stereo not given in full) | 8.26
8 | C=C(C[C@H](O)[C@H](CC1CCCCC1)NC(=O)[C@H](C)C[C@H](O)[C@H](Cc1ccccc1)NC(=O)OC(C)(C)C)C(=O)NCC(C)C | 5.52
9 | C=C(C[C@H](O)[C@H](CC1CCCCC1)NC(=O)C(CC(C)C)CC(O)[C@H](Cc1ccccc1)NC(=O)OC(C)(C)C)C(=O)NCC(C)C (stereo not given in full) | 7.60
10 | C=C(C[C@H](O)[C@H](CC1CCCCC1)NC(=O)C(C)NC(=O)[C@H](Cc1ccccc1)NC(=O)OC(C)(C)C)C(=O)NCC(C)C (stereo not given in full) | 8.00
11 | C=C(C[C@H](O)[C@H](CC1CCCCC1)NC(=O)C(CC(C)C)NC(=O)[C@H](Cc1ccccc1)NC(=O)OC(C)(C)C)C(=O)NCC(C)C (stereo not given in full) | 8.22
12 | C=C(C[C@H](O)[C@H](CC1CCCCC1)NC(=O)C(Cc1c[nH]cn1)NC(=O)[C@H](Cc1ccccc1)NC(=O)OC(C)(C)C)C(=O)NCC(C)C (stereo not given in full) | 8.70
13 | C=C(C[C@H](O)[C@H](CC1CCCCC1)NC(=O)[C@@H](C)C[C@@H](O)[C@H](Cc1ccccc1)NC(=O)OC(C)(C)C)C(=O)NCC(C)C | 7.00
14 | C=C(C[C@H](O)[C@H](CC1CCCCC1)NC(=O)[C@@H](C[C@H](O)[C@H](Cc1ccccc1)NC(=O)OC(C)(C)C)Cn1ccnn1)C(=O)NCC(C)C | 5.57
15 | C=C(C[C@H](O)[C@H](CC1CCCCC1)NC(=O)[C@H](C)C[C@@H](O)[C@H](Cc1ccccc1)NC(=O)OC(C)(C)C)C(=O)NCC(C)C | 7.70
16 | C=C(C[C@H](O)[C@H](CC1CCCCC1)NC(=O)[C@@H](C[C@@H](O)[C@H](Cc1ccccc1)NC(=O)OC(C)(C)C)Cn1ccnn1)C(=O)NCC(C)C | 7.02
17 | C=C(C[C@H](O)[C@H](CC1CCCCC1)NC[C@H](C)C[C@@H](O)[C@H](Cc1ccccc1)NC(=O)OC(C)(C)C)C(=O)NCC(C)C | < 5.00
18 | CC(C)C[C@H](C[C@@H](O)[C@H](Cc1ccccc1)NC(=O)OC(C)(C)C)C(=O)N[C@@H](CC1CCCCC1)[C@@H](O)[C@@H](CO)CC(C)C | 8.22
19 | C=C(C[C@H](O)[C@H](CC1CCCCC1)NC(=O)C(CCCCCC)CC(O)[C@H](Cc1ccccc1)NC(=O)OC(C)(C)C)C(=O)NCC(C)C (stereo not given in full) | 7.15
20 | C=C(C[C@H](O)[C@H](CC1CCCCC1)NC(=O)C(CCCC)NC(=O)[C@H](Cc1ccccc1)NC(=O)OC(C)(C)C)C(=O)NCC(C)C (mixture of isomers) | 8.70
